Assay results: ChEMBL document CHEMBL3351464, “Identifying novel selective non-nucleoside DNA methyltransferase 1 inhibitors through docking-based virtual screening” (J Med Chem, 2014)
The source made the active and inactive calls. No cut-off for these calls is given here.

Tests used:
[1] = system: HCT-116; experiment: Induction of apoptosis in human HCT116 cells assessed as early apoptotic cells level at 0.75 uM incubated for 24 hrs by 7-AAD and annexin V staining-based flow cytometry (reference value: 4%); type: functional
[2] = system: HCT-116; experiment: Induction of apoptosis in human HCT116 cells incubated for 24 hrs by 7-AAD and annexin V staining-based flow cytometry; type: functional, cell-based
[3] = system: HCT-116; experiment: Induction of apoptosis in human HCT116 cells assessed as viable cells at 3 uM incubated for 24 hrs by 7-AAD and annexin V staining-based flow cytometry (reference value: 92.2%); type: functional; details: HCT-116, 24 h, read-out: Activity
[4] = target: T1, DNA (cytosine-5)-methyltransferase 1 (Mus musculus, UniProt P13864); experiment: Inhibition of N-terminal His6-tagged mouse DNMT1 (731 to 1602 residues) expressed in Escherichia coli BL21 (DE3) incubated for 15 mins before addition of [3H]-SAM and poly(dI-dC).poly(dI-dC) by liquid scintillation counting based radioactive methylation assay
In short: (§1)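 Enzyme was preincubated with compound for 15 min at room temperature, then reacted for 60 min at 37°C. Products were filter-captured, washed and counted by scintillation. IC50 came from a nonlinear dose-response fit; single-point tests used 50 µM.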

[5] = system: HCT-116; experiment: Induction of apoptosis in human HCT116 cells assessed as necrotic cells level at 1.5 uM incubated for 24 hrs by 7-AAD and annexin V staining-based flow cytometry (reference value: 0.7%); type: functional
[6] = system: HCT-116; experiment: Induction of apoptosis in human HCT116 cells assessed as early apoptotic cells level at 3 uM incubated for 24 hrs by 7-AAD and annexin V staining-based flow cytometry (reference value: 4%); type: functional
[7] = system: HCT-116; experiment: Induction of apoptosis in human HCT116 cells assessed as late apoptotic cells level at 0.75 uM incubated for 24 hrs by 7-AAD and annexin V staining-based flow cytometry (reference value: 3.1%); type: functional
[8] = system: HCT-116; experiment: Induction of apoptosis in human HCT116 cells assessed as late apoptotic cells level at 1.5 uM incubated for 24 hrs by 7-AAD and annexin V staining-based flow cytometry (reference value: 3.1%); type: functional
[9] = Binding affinity to DNA (unknown origin) at 0.0625 to 0.5 mM by ethidium bromide dye based agarose gel electrophoresis method
[10] = system: HCT-116; experiment: Induction of apoptosis in human HCT116 cells assessed as necrotic cells level at 3 uM incubated for 24 hrs by 7-AAD and annexin V staining-based flow cytometry (reference value: 0.7%); type: functional
[11] = system: HCT-116; experiment: Induction of apoptosis in human HCT116 cells assessed as viable cells at 0.75 uM incubated for 24 hrs by 7-AAD and annexin V staining-based flow cytometry (reference value: 92.2%); type: functional; details: HCT-116, 24 h, read-out: Activity
[12] = system: HCT-116; experiment: Induction of apoptosis in human HCT116 cells assessed as viable cells at 1.5 uM incubated for 24 hrs by 7-AAD and annexin V staining-based flow cytometry (reference value: 92.2%); type: functional; details: HCT-116, 24 h, read-out: Activity
[13] = target: T1, DNA (cytosine-5)-methyltransferase 1; experiment: (§2) Binding affinity to N-terminal His6-tagged mouse DNMT1 (731 to 1602 residues) expressed in Escherichia coli BL21 (DE3) by SPR assay
In short: (§3)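 Measured by SPR at 25°C. Purified mouse DNMT1 was amine-coupled to a CM5 chip in 10 mM sodium acetate pH 5.0 and equilibrated overnight in HBS-EP (10 mM HEPES pH 7.4, 150 mM NaCl, 3 mM EDTA, 0.05% P20, 0.1% DMSO). Serially diluted compounds were injected with 120 s contact and 120 s dissociation, and KD was derived by the instrument evaluation software.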

[14] = target: DNA (cytosine-5)-methyltransferase 1 (Mus musculus) (UniProt P13864); experiment: as §2; in short: as §3
[15] = target: DNA (cytosine-5)-methyltransferase 1 (Mus musculus) (UniProt P13864); experiment: Inhibition of N-terminal His6-tagged mouse DNMT1 (731 to 1602 residues) expressed in Escherichia coli BL21 (DE3) at 50 uM incubated for 15 mins before addition of [3H]-SAM and poly(dI-dC).poly(dI-dC) by liquid scintillation counting based radioactive methylation assay; in short: as §1
[16] = system: HCT-116; experiment: Induction of apoptosis in human HCT116 cells assessed as early apoptotic cells level at 1.5 uM incubated for 24 hrs by 7-AAD and annexin V staining-based flow cytometry (reference value: 4%); type: functional
[17] = system: HCT-116; experiment: Induction of apoptosis in human HCT116 cells assessed as necrotic cells level at 0.75 uM incubated for 24 hrs by 7-AAD and annexin V staining-based flow cytometry (reference value: 0.7%); type: functional
[18] = system: HCT-116; experiment: Induction of apoptosis in human HCT116 cells assessed as late apoptotic cells level at 3 uM incubated for 24 hrs by 7-AAD and annexin V staining-based flow cytometry (reference value: 3.1%); type: functional

Sequence of DNA (cytosine-5)-methyltransferase 1 (Mus musculus) (P13864 whole entry, the tested form may be a part): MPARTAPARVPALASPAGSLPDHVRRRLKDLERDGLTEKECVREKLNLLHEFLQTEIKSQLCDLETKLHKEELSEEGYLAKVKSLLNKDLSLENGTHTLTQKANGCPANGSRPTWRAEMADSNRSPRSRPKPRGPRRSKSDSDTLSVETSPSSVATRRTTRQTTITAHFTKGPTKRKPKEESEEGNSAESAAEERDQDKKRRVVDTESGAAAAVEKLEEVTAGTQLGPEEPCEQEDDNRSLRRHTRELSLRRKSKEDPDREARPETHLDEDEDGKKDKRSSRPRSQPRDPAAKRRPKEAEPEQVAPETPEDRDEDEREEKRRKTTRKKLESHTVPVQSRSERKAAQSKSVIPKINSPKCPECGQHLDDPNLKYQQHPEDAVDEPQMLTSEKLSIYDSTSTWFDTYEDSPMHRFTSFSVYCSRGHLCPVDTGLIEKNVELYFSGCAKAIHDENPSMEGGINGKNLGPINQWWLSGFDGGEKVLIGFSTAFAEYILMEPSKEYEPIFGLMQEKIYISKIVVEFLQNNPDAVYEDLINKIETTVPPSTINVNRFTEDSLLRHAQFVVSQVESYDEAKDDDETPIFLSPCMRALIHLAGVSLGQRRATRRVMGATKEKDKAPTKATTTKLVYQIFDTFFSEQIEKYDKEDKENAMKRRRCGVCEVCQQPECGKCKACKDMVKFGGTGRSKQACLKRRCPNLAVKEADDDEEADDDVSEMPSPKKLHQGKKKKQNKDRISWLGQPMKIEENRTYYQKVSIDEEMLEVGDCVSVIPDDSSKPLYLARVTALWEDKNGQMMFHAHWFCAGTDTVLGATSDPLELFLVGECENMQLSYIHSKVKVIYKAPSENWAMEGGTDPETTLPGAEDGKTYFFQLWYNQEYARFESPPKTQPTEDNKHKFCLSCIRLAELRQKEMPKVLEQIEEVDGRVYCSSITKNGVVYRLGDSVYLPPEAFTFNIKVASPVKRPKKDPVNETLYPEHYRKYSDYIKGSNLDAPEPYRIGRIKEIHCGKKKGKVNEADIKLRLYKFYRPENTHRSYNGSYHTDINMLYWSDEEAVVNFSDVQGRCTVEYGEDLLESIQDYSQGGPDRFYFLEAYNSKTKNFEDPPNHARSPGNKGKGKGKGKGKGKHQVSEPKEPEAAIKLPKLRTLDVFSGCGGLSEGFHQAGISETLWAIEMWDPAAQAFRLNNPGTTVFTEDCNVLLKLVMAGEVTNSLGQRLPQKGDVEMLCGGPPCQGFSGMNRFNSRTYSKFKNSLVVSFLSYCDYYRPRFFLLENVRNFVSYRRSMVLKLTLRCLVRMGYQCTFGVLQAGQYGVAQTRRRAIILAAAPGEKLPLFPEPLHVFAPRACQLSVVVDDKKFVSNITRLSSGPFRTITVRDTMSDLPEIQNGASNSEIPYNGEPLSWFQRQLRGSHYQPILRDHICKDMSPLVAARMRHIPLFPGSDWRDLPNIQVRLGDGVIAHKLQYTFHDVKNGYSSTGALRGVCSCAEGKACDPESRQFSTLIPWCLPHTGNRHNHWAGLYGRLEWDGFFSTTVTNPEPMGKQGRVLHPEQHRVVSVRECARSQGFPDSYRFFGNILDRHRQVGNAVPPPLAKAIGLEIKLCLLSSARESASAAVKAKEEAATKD
T1 sequence (P13864 whole entry, the tested form may be a part): as above

For CC(C)NCC(O)COC(Cn1c2ccccc2c2ccccc21)Cn1c2ccccc2c2ccccc21 (racemic), the Activity [1] was 4.6%, the Activity [2] was “Dose-dependent effect” and the viability at 3 µM [3] was 27.5%. It also gave an IC50 [4] of 1700 nM, an Activity [5] of 0.7% and an Activity [6] of 42.7%. The Activity [7] was 4%, the Activity [8] was 10.8% and the Activity [9] was “inactive”. For the same compound, the Activity [10] was 2.6%, the viability at 0.75 µM [11] was 91.1% and the viability at 1.5 µM [12] was 76%. The Kd [13] was 910 nM, the Activity [14] was “Dose-dependent effect” and the inhibition [15] was 102%. For the same compound, the Activity [16] was 12.5%, the Activity [17] was 0.3% and the Activity [18] was 27.2%.
